This passage reports Activity, MIC and zone of inhibition results from ChEMBL document CHEMBL1150325, “Synthesis of methyl 5-S-alkyl-5-thio-D-arabinofuranosides and evaluation of their antimycobacterial activity” (2008).

Test [1] deals with Mycolicibacterium smegmatis. Description: Antibacterial activity against Mycobacterium smegmatis ATCC 14468 assessed as inhibition zone diameter at 20 mg/mL after 24 hrs by Kirby-Bauer disk diffusion assay. The following applies: for zone of inhibition at 20000 µg/mL: ATCC 14468, 24 h, read-out: IZ. The class given is functional. The procedure, abridged:
(§1)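 Disk diffusion adapted from NCCLS. M. smegmatis was pre-grown about 24 h in 7H9 with 0.2% glycerol and ADC at 37.5 °C and 160 rpm, to OD₆₀₀ 0.27. It was swabbed onto Lennox or 7H10 agar with 0.5% glycerol and OADC. DMSO solutions (20 or 10 mg/mL) or control went onto 6 mm paper disks. Plates were incubated at 37 °C for 24 h, rechecked at day 6, and zone diameters measured in mm by ruler.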

Test [2] deals with Mycolicibacterium smegmatis. Kind of test: Antibacterial activity against Mycobacterium smegmatis ATCC 14468 assessed as inhibition zone diameter at 10 mg/mL after 24 hrs by Kirby-Bauer disk diffusion assay. The class given is functional. The following applies: for zone of inhibition at 10000 µg/mL: ATCC 14468, 24 h, read-out: IZ. The procedure, abridged:
as §1

The test system of another test is Escherichia coli. Description: Antibacterial activity against Escherichia coli ATCC 23722 after 36 hrs visualized by MTT staining by broth macrodilution assay. The format is functional. The following applies: ATCC 23722, 36 h. The procedure, abridged: (§2)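 Broth macrodilution adapted from NCCLS. E. coli and B. subtilis grown in Mueller-Hinton broth; M. smegmatis in Middlebrook 7H9 with 0.2% glycerol and ADC enrichment. Inocula were set to a 0.5 McFarland standard, giving a final density of 5.0 · 10⁵ cfu/mL. Incubated at 37 °C for 36 h and the MIC recorded.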

In a further test the test system is Bacillus subtilis. Kind of test: Antibacterial activity against Bacillus subtilis ATCC 6633 after 36 hrs visualized by MTT staining by broth macrodilution assay. The following applies: ATCC 6633, 36 h. The format is functional. The procedure, abridged:
as §2

Test [3] concerns Mycolicibacterium smegmatis. Kind of test: Antibacterial activity against Mycobacterium smegmatis ATCC 14468 after 36 hrs visualized by MTT staining by broth macrodilution assay. The format is functional. The following applies: ATCC 14468, 36 h. The procedure, abridged: as §2
The target in test [4] is Diacylglycerol acyltransferase/mycolyltransferase Ag85C (Mycobacterium tuberculosis) (UniProt P9WQN9). Kind of test: Inhibition of mycolyltransferase activity of Mycobacterium tuberculosis antigen 85C by UV-visible absorption spectroscopy. The essentials:
(§3)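 Purified ag85C (M. tuberculosis) in 10 mM Tris–HCl pH 7.5, 2 mM EDTA, 1 mM DTT, added to start the reaction. The mix holds sodium phosphate buffer, β-glucosidase, dextrose and the glucose-based p-nitrophenyl substrate analogue (stock 0.1–2.5 mM, in 10% v/v DMSO); test compound is added in DMSO. The coupled release of p-nitrophenolate is read at 405 nm every 20 s for 1 h, and activity is compared by the slopes.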

For test [5] the target is unchanged. Kind of test: Inhibition of mycolyltransferase activity of Mycobacterium tuberculosis antigen 85C at 1 to 20 mM by UV-visible absorption spectroscopy. The essentials: as §3

Values after ≈ are worked out from the molar mass of the structure shown. Active and inactive are the calls of the source. The calls are words filed in the database; no cut-off is given here.

Diacylglycerol acyltransferase/mycolyltransferase Ag85C (Mycobacterium tuberculosis), sequence (P9WQN9 whole entry): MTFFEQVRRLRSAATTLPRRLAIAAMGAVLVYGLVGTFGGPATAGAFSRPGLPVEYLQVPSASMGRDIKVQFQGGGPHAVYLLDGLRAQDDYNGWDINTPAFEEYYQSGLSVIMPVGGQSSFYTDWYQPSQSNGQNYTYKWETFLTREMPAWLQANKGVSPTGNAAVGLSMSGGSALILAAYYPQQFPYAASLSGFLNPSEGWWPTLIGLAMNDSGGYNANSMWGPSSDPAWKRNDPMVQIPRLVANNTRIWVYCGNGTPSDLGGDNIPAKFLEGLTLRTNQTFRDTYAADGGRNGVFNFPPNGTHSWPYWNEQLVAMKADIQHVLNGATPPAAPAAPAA

With `CCCCCCSC[C@H]1O[C@H](OC)[C@@H](O)[C@@H]1O`, the result in test [1] and in test [2] was inactive. Further, the results for the MIC (in the test on Escherichia coli; against Bacillus subtilis; in test [3]) were more than 1020 µg/mL, more than 1020 µg/mL and 1020 µg/mL (≈ 3.87 mM), respectively. Also, in test [4], the result was Active.
As to `CCCCSC[C@H]1O[C@H](OC)[C@@H](O)[C@@H]1O`, the outcome in test [1] and in test [2] was inactive. Besides, the MIC (against Escherichia coli; in the test on Bacillus subtilis; in test [3]) was more than 1020 µg/mL throughout.
As for `CCCCCCCCSC[C@H]1O[C@@H](OC)[C@@H](O)[C@@H]1O`, the zone of inhibition at 20000 µg/mL in test [1] is 13.5 mm. Further, in test [2], the zone of inhibition at 10000 µg/mL amounted to 7.5 mm. In addition, the values for the MIC (against Escherichia coli; against Bacillus subtilis; in test [3]) were more than 1020 µg/mL, 512 µg/mL (≈ 1.75 mM) and 512 µg/mL (≈ 1.75 mM), respectively. Moreover, in test [4], the outcome was Active.
With `CCCCSC[C@H]1O[C@@H](OC)[C@@H](O)[C@@H]1O`, the outcome in test [1], in test [2] and in test [5] was inactive. The MIC (against Escherichia coli; in the test with Bacillus subtilis; in test [3]) was more than 1020 µg/mL in each case.
Turning to `CCCCCCCCSC[C@H]1O[C@H](OC)[C@@H](O)[C@@H]1O`, the zone of inhibition at 20000 µg/mL in test [1] was found to be 17.5 mm. Moreover, in test [2], the zone of inhibition at 10000 µg/mL is 14.5 mm. Besides, the MIC was more than 1020 µg/mL against Escherichia coli, 128 µg/mL (≈ 0.438 mM) in the test with Bacillus subtilis and 256 µg/mL (≈ 0.875 mM) in test [3]. For the same molecule, the outcome in test [4] was Active.
As for `NNC(=O)c1ccncc1` [ISONIAZID], in test [3], 2 µg/mL (≈ 0.0146 mM) was the least that counted as inhibitory (MIC).
As to `CCCCCCSC[C@H]1O[C@@H](OC)[C@@H](O)[C@@H]1O`, the outcome in test [1] and in test [2] was inactive. The MIC in the test with Escherichia coli is more than 1020 µg/mL; in the test on Bacillus subtilis it was more than 1020 µg/mL; in test [3], 1020 µg/mL (≈ 3.87 mM). Besides, in test [4], the outcome was Active.
